# The list is not random: actives were taken first. Their share in the collection is about 1.8%.
# MC4R antag cAMP: human MC4R antagonism in cAMP assay; P32245; MC4R-expressing cells, MTII-stimulated cAMP, LANCE TR-FRET; inhibition, % at 6.5 µM; hit rate 0.48% among 360,000; AID 540295;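 active means inhibition above its plate's cutoff, the mean of tested wells on that plate plus 3 SD, cut at about 29% in these data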;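 further: 0% = Melanotan II alone and 100% = Melanotan II plus saturating MCL0020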
#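 material = U2OS cells stably expressing human melanocortin 4 receptor (MC4R) | also added = Melanotan II challenge | dosing = single nominal compound dose of 6.5 µM | detection = TR-FRET with Eu-cAMP and labeled anti-cAMP, 671 nm | replication = singlicate | timing = compound 30 min, challenge 1 h, detection 1 h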
# MC4R barr agon: human MC4R agonism via beta-arrestin; P32245; U2OS MC4R beta-arrestin complementation, luminescence; percent of melanotan II response, DMSO zero; activation, % at 8.9 µM; hit rate 0.98% among 360,000; AID 540308;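 active means activation above a per-plate cutoff, the mean activation of sample wells on that plate plus 3 SD, cut at about 8% in these data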
# NOD2 RIPK2 PPI: inhibitors of human NOD2-RIPK2 interaction | CHO BLA complementation NOD2-RIPK2, CCF4 ratio | inhibition, % at 4.98 µM | hit rate 0.38% among 360,000; in the data active means inhibition above about 21%;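 further: 0% = vehicle only and 100% = reference blocker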
# Target sequence (O43353 whole entry, looked up): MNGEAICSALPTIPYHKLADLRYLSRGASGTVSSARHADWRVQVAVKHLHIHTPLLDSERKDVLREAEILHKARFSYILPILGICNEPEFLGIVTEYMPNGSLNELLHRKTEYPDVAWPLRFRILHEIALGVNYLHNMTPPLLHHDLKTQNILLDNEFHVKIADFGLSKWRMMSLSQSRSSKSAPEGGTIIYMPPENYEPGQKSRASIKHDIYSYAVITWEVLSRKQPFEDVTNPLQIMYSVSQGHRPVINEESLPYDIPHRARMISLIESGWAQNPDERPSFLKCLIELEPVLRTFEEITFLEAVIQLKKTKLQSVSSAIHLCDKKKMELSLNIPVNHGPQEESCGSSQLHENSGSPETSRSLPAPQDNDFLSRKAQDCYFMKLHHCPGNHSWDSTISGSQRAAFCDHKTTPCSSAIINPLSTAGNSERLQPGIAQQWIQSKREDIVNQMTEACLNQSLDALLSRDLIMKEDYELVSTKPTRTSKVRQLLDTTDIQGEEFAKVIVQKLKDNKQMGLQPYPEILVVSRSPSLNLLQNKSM
# TLR9-MyD88 inh: blocks human TLR9 binding to MyD88; CHO BLA complementation TLR9-MyD88, CCF4 FRET ratio; hit rate 0.21% among 340,000; inhibition, % at 4.98 µM; Q9NR96+Q99836;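 active means inhibition above the mean over all tested compounds plus 3 SD, cut at about 21% in these data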;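 further: 0% = DMSO only wells and 100% = clavulanate BLA inhibitor control wells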
# TLR4-MyD88 BLA: blocks binding of human TLR4 to MyD88; HeLa CL3-4 TLR4/MyD88 BLA complementation, FRET ratio; hit rate 0.18% among 200,000; inhibition, % at 8.4 µM; O00206+Q99836; in the data active means inhibition above about 25%;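 further: 0% = vehicle and 100% = reference inhibitor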
# MC4R barr conf: human MC4R beta-arrestin agonism confirmation; hit rate 31% among 2,400; activation, % at 8.9 µM; U2OS MC4R beta-arrestin recruitment, luminescence; scaled DMSO 0%, Melanotan II 100%; shares compounds with MC4R barr agon;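 active means mean activation across replicates above the hit cutoff set in the earlier primary screen, cut at about 8% in these data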
# MOR DOR agonist: counter-screen for MC4R agonists: agonists of mu-delta opioid heterodimer. shares compounds with MC4R barr agon. U2OS PathHunter beta-arrestin, beta-gal luminescence; percent of deltorphin B response, DMSO zero. activation, % at 9.2 µM. hit rate 5.8% among 2,400;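 active means mean activation across replicates exceeds the hit threshold derived in the earlier primary screen, cut at about 18% in these data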;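 further: 100% = deltorphin B at 0.9 µM final and 0% = DMSO alone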
# An asterisk follows results filed as active; . = not tested or not shown.
SMILES,MC4R antag cAMP,MC4R barr agon,NOD2 RIPK2 PPI,TLR9-MyD88 inh,TLR4-MyD88 BLA,MC4R barr conf,MOR DOR agonist
CCCCCCCCCCOC(=O)Cn1c(COc2cccc(C)c2)[n+](C)c2ccccc21,-5.5,19.5*,-5.3,1.8,.,28.3*,15.4
COc1ccc(CC(=O)OCc2cc3cccc(C)c3[nH]c2=O)cc1,8.8,21.3*,-3.8,5.7,9.7,8.1,4.7
COc1cc(C)c(/C=C(\C#N)C(=O)Nc2cccc(C)c2)cc1C(C)C,4.8,13.1*,-5.1,-1.9,-7.7,4.7,3.9
CCOc1ncccc1C(=O)Nc1cccc(-c2nc3cccnc3s2)c1,-6.3,17.4*,-7.7,-0.9,.,8.1,2.6
CC1Cc2cc(S(=O)(=O)N3CCN(c4ccccc4F)CC3)ccc2N1C(=O)C1CC1 (centres undefined),4.1,-3.0,1.5,0.0,.,.,.
Cc1ccccc1S(=O)(=O)Cc1ccc(C(=O)NC2CC2)o1,1.4,-1.7,5.6,-4.1,.,.,.
Cc1cc(C)c2nc(-c3ccccn3)cc(C(=O)NCc3ccc(S(N)(=O)=O)cc3)c2c1,1.6,9.7*,10.7,.,-20.4,-0.1,5.0
Cc1ccc(NC(=O)CCC(=O)OCC(=O)c2ccc(Oc3ccc([N+](=O)[O-])cc3)cc2)cc1,-2.7,25.6*,5.9,-1.7,-0.9,-0.6,5.6
CCN(c1ccc(OC)cc1)S(=O)(=O)c1nnc(NC(=O)C(C)C)s1,-6.9,1.3,-4.6,1.5,.,.,.
Cc1ccc(Oc2ccc(Cl)cc2NC(=O)c2ccc(F)cc2F)cc1,-0.5,10.8*,-6.9,6.7,-16.8,1.2,1.9
Cc1cc(C(=O)N/N=C/c2ccc(-c3ccc([N+](=O)[O-])cc3C)o2)n[nH]1,-12.2,-0.2,4.3,-1.6,.,.,.
CSCCC(c1nc2ccccc2[nH]1)n1c(/C=C/c2ccc(F)c(F)c2)nc2ccccc21 (centres undefined),.,.,-13.9,.,.,.,.
Cc1cc(Br)cc(Cl)c1OCC(=O)NC(=O)NCc1ccccc1,2.0,11.5*,-8.5,3.5,-8.5,2.1,5.9
CN(C)S(=O)(=O)c1cccc(NC(=O)c2ccccc2SCC(=O)N2CCCC2)c1,9.2,0.1,-11.4,6.2,.,.,.
O=C(/C=C/c1ccc(OCCCF)cc1)NCc1ccc(Cl)cc1,-1.4,15.2*,-0.3,7.7,5.5,2.5,4.4
Cc1nn(-c2ccccn2)c(C)c1Oc1ccccc1O,-3.4,-1.4,2.5,3.4,2.0,.,.
COc1ccc(Oc2ccc(/C=C/C(=O)c3ccc(O)cc3)cc2[N+](=O)[O-])cc1,17.6,-2.4,-48.4,0.9,-12.0,.,.
O=C(NCc1ccncc1)c1ccc(OCc2ccccc2)cc1,4.5,-2.4,-12.2,-1.7,.,.,.
COc1ccc(-c2cn[nH]c2-c2ccc(OCc3ccccc3F)cc2O)cc1OC,-0.1,13.6*,-13.2,-14.6,.,2.6,11.8
O=c1c(Cl)c(N/N=C/c2ccc(Cl)cc2)cnn1-c1ccccc1,2.9,18.4*,3.2,13.6,-7.2,9.4*,4.6
CC(C)(C)NC(=O)CN(C(=O)CCC(=O)Nc1nccs1)c1ccccc1F,10.2,11.8*,-13.8,-14.8,.,-0.5,1.6
NC(=S)N/N=C/c1cc([N+](=O)[O-])ccc1OCCOc1ccccc1,-12.5,16.2*,2.4,5.2,15.5,1.6,3.5
CCCCCCCCCCOC(=O)Cn1c(COc2ccccc2)[n+](C)c2ccccc21,-3.8,18.1*,0.1,-2.5,.,29.1*,22.8*
CCOC(=O)CSc1nc2cc(OCC)ccc2cc1C#N,-1.8,30.8*,-0.8,12.6,14.7,4.9,9.7
CCCCn1c(=O)c(CCC(=O)OCC(=O)Nc2ccc(F)c(Cl)c2)nc2ccccc21,9.1,10.3*,-3.8,-3.1,3.2,5.6,3.6
O=C(O)c1cccc2c1C(=O)c1ccc(N3CCCC3)cc1S2(=O)=O,-0.3,-0.6,8.9,8.7,.,.,.
Cc1ccc2nc(SCC(=O)Nc3cc(C)on3)c(C)cc2c1,-0.8,11.1*,0.8,1.3,.,6.8,4.7
O=C(c1cc(Cl)ccc1O)N1CCN(S(=O)(=O)Cc2ccccc2)CC1,4.8,-1.0,-12.5,-3.1,.,.,.

# High-throughput results: PubChem BioAssay, The Scripps Research Institute Molecular Screening Center
